Data from ChEMBL document CHEMBL1955846, “Aminopyrimidinone cdc7 kinase inhibitors” (Bioorg Med Chem Lett, 2012).
pEC50, pKi: −log10 of the molar value.

Legend:
[1] = target: T1, CDC7/DBF4 (Cell division cycle 7-related protein kinase/Activator of S phase kinase) (Homo sapiens, UniProt O00311); assay: Inhibition of human CDC7/DBF4 expressed using baculovirus expression system assessed as [33P]gamma-ATP incorporation into substrate after 60 mins by gamma counting
HCT-116 = assay: Cytotoxicity against human HCT116 cells after 3 days by CellTitre Glo assay; format: functional, cell-based; details: HCT-116, 72 h
How it was run: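 HCT-116 cells seeded at 3000 cells per well and held 24 h at 37 °C. Next day, treated with serial dilutions of inhibitor. After 3 days, an equal volume of Cell Titer GLO was added and luminescence read. EC50 derived from the viability readout.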

[2] = target: T1, CDC7/DBF4 (Cell division cycle 7-related protein kinase/Activator of S phase kinase); assay: Inhibition of CDC7/DBF4-mediated MCM2 phosphorylation in human HCT116 cells after 6 hrs by spectrophotometric analysis; format: cell-based, HCT-116

T1 sequence (Q9UBU7 whole entry): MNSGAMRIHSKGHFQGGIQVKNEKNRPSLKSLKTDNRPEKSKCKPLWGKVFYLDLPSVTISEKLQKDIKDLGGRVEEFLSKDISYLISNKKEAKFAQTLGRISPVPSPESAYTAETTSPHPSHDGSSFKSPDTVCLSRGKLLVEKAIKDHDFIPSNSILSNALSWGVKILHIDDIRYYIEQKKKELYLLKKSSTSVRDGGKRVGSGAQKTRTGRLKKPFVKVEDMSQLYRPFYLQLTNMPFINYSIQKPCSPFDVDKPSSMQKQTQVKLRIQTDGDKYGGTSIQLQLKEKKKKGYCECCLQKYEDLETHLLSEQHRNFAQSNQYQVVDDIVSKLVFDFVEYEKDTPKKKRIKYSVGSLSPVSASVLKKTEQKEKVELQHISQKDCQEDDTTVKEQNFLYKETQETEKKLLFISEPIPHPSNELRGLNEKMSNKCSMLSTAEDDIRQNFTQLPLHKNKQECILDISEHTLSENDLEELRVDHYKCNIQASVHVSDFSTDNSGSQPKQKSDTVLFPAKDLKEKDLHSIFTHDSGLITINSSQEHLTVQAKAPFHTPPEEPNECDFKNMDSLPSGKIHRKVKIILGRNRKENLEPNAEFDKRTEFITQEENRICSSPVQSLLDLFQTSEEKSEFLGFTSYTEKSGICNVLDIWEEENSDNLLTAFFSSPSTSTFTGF
T1 sequence (O00311 whole entry): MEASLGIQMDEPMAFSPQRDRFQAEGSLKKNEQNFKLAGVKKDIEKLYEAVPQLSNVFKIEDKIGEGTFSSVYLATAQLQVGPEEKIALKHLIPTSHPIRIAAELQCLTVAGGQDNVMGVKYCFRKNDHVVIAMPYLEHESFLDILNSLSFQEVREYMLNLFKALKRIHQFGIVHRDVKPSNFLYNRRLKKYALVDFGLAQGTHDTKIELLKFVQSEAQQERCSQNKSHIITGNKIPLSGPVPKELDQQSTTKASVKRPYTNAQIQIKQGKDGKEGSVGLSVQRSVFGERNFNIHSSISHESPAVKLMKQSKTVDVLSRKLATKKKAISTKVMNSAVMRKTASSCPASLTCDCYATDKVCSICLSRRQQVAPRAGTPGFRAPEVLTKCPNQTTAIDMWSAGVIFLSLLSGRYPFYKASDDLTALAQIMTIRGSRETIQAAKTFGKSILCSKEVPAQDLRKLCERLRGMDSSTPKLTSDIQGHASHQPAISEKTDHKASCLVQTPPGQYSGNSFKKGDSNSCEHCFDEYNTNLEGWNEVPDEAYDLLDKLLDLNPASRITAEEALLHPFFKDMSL

Structure (SMILES) | pKi [1] | pEC50 [2] | pEC50 (HCT-116)
O=c1cc(-c2cn[nH]c2)nc(NC2CCCCC2)[nH]1 | 7.82 | – | –
O=c1cc(-c2ccccc2)nc(NC2CCCCC2)[nH]1 | 6.64 | – | –
O=c1cc(-c2cccnc2)nc(NC2CCCCC2)[nH]1 | < 5.92 | – | –
O=c1cc(NC2CCCCC2)cc(-c2c[nH]c3ncccc23)[nH]1 | 8.96 | – | –
O=c1cc(-c2ccc3[nH]ncc3c2)nc(NC2CCCCC2)[nH]1 | 9.30 | – | –
O=c1cc(-c2c[nH]c3ncccc23)nc(-c2ccccc2)[nH]1 | 9.60 | 6.39 | 6.08
Oc1cc(NC2CCCCC2)nc(-c2c[nH]c3ncccc23)c1 | 8.27 | – | –
Nc1nccc(-c2cc(=O)[nH]c(NC3CCCCC3)n2)n1 | 8.30 | – | –
O=c1nc(-c2c[nH]c3ncccc23)nc(NC2CCCCC2)[nH]1 | 9.52 | – | –
O=c1cc(-c2c[nH]c3ncccc23)nc(NC(c2ccccc2)c2ccccc2)[nH]1 | 6.48 | – | –
O=c1cc(-c2c[nH]c3ncccc23)cc(NC2CCCCC2)[nH]1 | 9.30 | – | –
O=c1nc(-c2c[nH]c3ncccc23)cc(NC2CCCCC2)[nH]1 | 8.85 | – | –

These reach a higher pKi [1]. Values come first.

pKi [1] | pEC50 [2] | Structure (SMILES) | pEC50 (HCT-116)
9.92 | 6.84 | O=c1cc(-c2c[nH]c3ncccc23)nc(Nc2ccccc2)[nH]1 | 6.35
9.85 | 6.52 | O=c1cc(-c2c[nH]c3ncccc23)nc(NC2CCOCC2)[nH]1 | 5.61
> 10.15 | 7.22 | O=c1cc(-c2c[nH]c3ncccc23)nc(NC2CCCCC2)[nH]1 | 6.99
9.74 | 6.52 | O=c1cc(-c2c[nH]c3ncccc23)nc(N2CCOCC2)[nH]1 | 6.35
10.05 | 7.82 | CN(c1nc(-c2c[nH]c3ncccc23)cc(=O)[nH]1)C1CCCCC1 | 6.97
9.70 | 5.75 | O=c1cc(-c2c[nH]c3ncccc23)nc(N2CCC(O)CC2)[nH]1 | 5.21
> 10.15 | 6.74 | O=c1cc(-c2c[nH]c3ncccc23)nc(NCc2ccccc2)[nH]1 | 6.91
9.70 | 6.52 | COC1CCN(c2nc(-c3c[nH]c4ncccc34)cc(=O)[nH]2)CC1 | 6.28
9.96 | 5.58 | CN1CCC(Nc2nc(-c3c[nH]c4ncccc34)cc(=O)[nH]2)CC1 | 5.13
9.74 | 7.22 | COCCN(CCOC)c1nc(-c2c[nH]c3ncccc23)cc(=O)[nH]1 | 5.66
